# From ChEMBL document CHEMBL1156273, “Membrane permeable cyclic peptidyl inhibitors against human Peptidylprolyl Isomerase Pin1” (J Med Chem, 2010)
# Activity calls are given as the source filed them. The rule behind the calls is not given here. Square brackets hold non-standard residues; d marks the D form. Peptide text beside a SMILES is read from it. dalloThr(PO3H2) = C[C@@H](OP(=O)(O)O)[C@@H](N)C(=O)O; d(pT) = C[C@H](OP(=O)(O)O)[C@@H](N)C(=O)O; 2Nal = N[C@@H](Cc1ccc2ccccc2c1)C(=O)O; Pip = O=C(O)[C@@H]1CCCCN1
# What was measured:
# HeLa [1] = experiment: Cellular uptake in human HeLa cells assessed as cytoplasmic localization at 1 uM after 48 hrs by fluorescence microscopy; assay type: ADME, cell-based
# Method in brief: (§1)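 HeLa cells in DME + 10% FBS, 1% pen/strep, 37 °C, 5% CO2, grown on cover glass. Given 0 or 1.0 μM FITC-labeled peptide (FITC on the Glu side chain via a Lys linker) for 48 h. Then PBS-washed, fixed in 3.7% paraformaldehyde, permeabilized with goat serum/Triton X-100, DAPI-stained, and imaged by fluorescence microscopy.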
# HeLa [2] = experiment: Cellular uptake in human HeLa cells assessed as nuclear localization at 1 uM after 48 hrs by fluorescence microscopy; assay type: ADME, cell-based; method in brief: as §1
# [3] = molecular target: Peptidyl-prolyl cis-trans isomerase NIMA-interacting 1 (Homo sapiens) (UniProt Q13526); experiment: Inhibition of Pin1 in human BT474 cells assessed as increase in SMRT level at 5 uM by Western blotting; assay type: cell-based; settings: BT-474
# Method in brief: (§2)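 Cells given peptide for 48 h: HeLa in DME + 10% FBS, pen/strep; BT-474 in Hybri-Care DME + 10% FBS. Vehicle control DMSO. Lysed in RIPA with protease inhibitors, equal protein (Bradford) on 8% SDS-PAGE, nitrocellulose transfer, milk block. Probed with anti-SMRT, anti-PML and anti-β-actin (loading), HRP secondary, chemiluminescent detection.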
# [4] = molecular target: Peptidyl-prolyl cis-trans isomerase NIMA-interacting 1 (Homo sapiens) (UniProt Q13526); experiment: Inhibition of Pin1 in human BT474 cells assessed as increase in PML level at 5 uM by Western blotting; assay type: cell-based; settings: BT-474; method in brief: as §2
# BT-474 = experiment: Antiproliferative activity against human BT474 cells at […] after 6 days; assay type: functional
# Chain of Peptidyl-prolyl cis-trans isomerase NIMA-interacting 1 (Homo sapiens) (Q13526 whole entry): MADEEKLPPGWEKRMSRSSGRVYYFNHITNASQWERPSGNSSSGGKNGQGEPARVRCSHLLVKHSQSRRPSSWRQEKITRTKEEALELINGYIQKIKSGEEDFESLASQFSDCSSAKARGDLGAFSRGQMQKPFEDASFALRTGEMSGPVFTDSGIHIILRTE
Drug uptake (HeLa [1]),Drug uptake (HeLa [2]),Activity [3],Activity [4],SMILES,Activity (BT-474)
Active,Active,,,C[C@H](O)[C@H]1NC(=O)[C@@H](CCCNC(=N)N)NC(=O)[C@@H](CCCNC(=N)N)NC(=O)[C@H](CCC(N)=O)NC(=O)[C@H](CCCNC(=N)N)NC(=O)[C@H](Cc2ccc3ccccc3c2)NC(=O)[C@@H]2CCCCN2C1=O,
Active,Active,Active,Active,C[C@@H](OP(=O)(O)O)[C@H]1NC(=O)[C@H](CCCNC(=N)N)NC(=O)[C@H](CCCNC(=N)N)NC(=O)[C@H](CCCNC(=N)N)NC(=O)[C@H](CCC(N)=O)NC(=O)[C@H](CCCNC(=N)N)NC(=O)[C@H](CCCNC(=N)N)NC(=O)[C@H](Cc2ccc3ccccc3c2)NC(=O)[C@@H]2CCCCN2C1=O (cyclo([2Nal]RRQRRR[dalloThr(PO3H2)][Pip])),
Active,Active,,,C[C@H](O)[C@H]1NC(=O)[C@H](CCCNC(=N)N)NC(=O)[C@H](CCCNC(=N)N)NC(=O)[C@H](CCCNC(=N)N)NC(=O)[C@H](CCC(N)=O)NC(=O)[C@H](CCCNC(=N)N)NC(=O)[C@H](CCCNC(=N)N)NC(=O)[C@H](Cc2ccc3ccccc3c2)NC(=O)[C@@H]2CCCCN2C1=O (cyclo([2Nal]RRQRRR[dT][Pip])),
Active,Active,,,C[C@@H](OP(=O)(O)O)[C@H]1NC(=O)[C@@H](CCCNC(=N)N)NC(=O)[C@@H](CCCNC(=N)N)NC(=O)[C@H](CCC(N)=O)NC(=O)[C@H](CCCNC(=N)N)NC(=O)[C@H](Cc2ccc3ccccc3c2)NC(=O)[C@@H]2CCCCN2C1=O,

# More lines, now with the values behind:
SMILES,Drug uptake (HeLa [1]),Drug uptake (HeLa [2]),Activity [3],Activity [4],Activity (BT-474)
C[C@H](OP(=O)(O)O)[C@H]1NC(=O)[C@@H](CCCNC(=N)N)NC(=O)[C@@H](CCCNC(=N)N)NC(=O)[C@H](CCC(N)=O)NC(=O)[C@@H](CCCNC(=N)N)NC(=O)[C@@H](CCCNC(=N)N)NC(=O)[C@@H](CCCNC(=N)N)NC(=O)[C@H](CCCNC(=N)N)NC(=O)[C@H](Cc2ccc3ccccc3c2)NC(=O)[C@@H]2CCCCN2C1=O (cyclo([dR][dR][d(pT)][Pip][2Nal]R[dR][dR][dR]Q)),Active,Active,,,
C[C@H]1NC(=O)[C@H](CCC(N)=O)NC(=O)[C@H](CCCN)NC(=O)[C@H](Cc2ccc3ccccc3c2)NC(=O)[C@@H]2CCCCN2C(=O)[C@@H]([C@@H](C)OP(=O)(O)O)NC(=O)CNC1=O,,,,,inactive
C[C@H](O)[C@H]1NC(=O)[C@@H](CCCNC(=N)N)NC(=O)[C@@H](CCCNC(=N)N)NC(=O)[C@H](CCC(N)=O)NC(=O)[C@@H](CCCNC(=N)N)NC(=O)[C@@H](CCCNC(=N)N)NC(=O)[C@@H](CCCNC(=N)N)NC(=O)[C@H](CCCNC(=N)N)NC(=O)[C@H](Cc2ccc3ccccc3c2)NC(=O)[C@@H]2CCCCN2C1=O (cyclo([dR][dR][dT][Pip][2Nal]R[dR][dR][dR]Q)),Active,Active,,,
CC1NC(=O)[C@H](CCC(N)=O)NC(=O)[C@H](Cc2ccc(O)cc2)NC(=O)[C@H](Cc2ccc3ccccc3c2)NC(=O)[C@@H]2CCCCN2C(=O)[C@@H]([C@@H](C)OP(=O)(O)O)NC(=O)CN(C)C1=O (stereo in doubt),,,,,inactive
